According to article PMC10013843 (Molecular psychiatry, 2022):

What was measured:
MOR (OPRM1) = MOR (OPRM1) (Homo sapiens, UniProt P35372); assay: cAMP BRET; type: cell-based; details: HEK-293 cells, up to a concentration of 1 mM
Procedure, shortened: (§1)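 HEK-293 cells (DMEM, 10% FBS, 37°C/5% CO2) were PEI-transfected with 5 μg untagged MOR, KOR or DOR plus 5 μg CAMYEL cAMP biosensor and used 48 h later. Cells were suspended in DPBS with 100 μM metabisulfite and 5.5 mM glucose and kept 45 min in the dark. Forskolin (10 μM) was added for 5 min, then coelenterazine H (5 μM) for 5 min, then compound. BRET (535/475 nm) was read 5 min later, forskolin-only background subtracted, and expressed as % of each receptor's maximum. Triplicates; 3–6 experiments for EC50/Emax.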

mGluR2/3 = assay: mGluR functional assay; type: biochemical
rats [1] = details: i.v. doses up to 160 mg/kg; cited from earlier work
[2] = target: Neurokinin receptor (NK1) (Homo sapiens, UniProt P25103); assay: Receptor and enzyme competitive screen; type: binding; details: 10 μM
Procedure, shortened: (§2)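 In an outsourced panel, membranes from stable cell lines expressing each receptor or enzyme were incubated with the target's radioligand, with or without test compound at 100 nM or 10 μM. A reference compound ran concurrently, and a specific agonist or antagonist defined nonspecific binding. Bound ligand was collected by vacuum filtration through presoaked glass-fibre filters, washed with ice-cold buffer and counted by scintillation.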

[^14C]- = type: in vivo, rat; details: for % of the total radioactivity exposure through 72 hours: plasma; for plasma exposure AUC 0–72h: [^14C]-(2R,6R)-HNK 10 mg/kg i.v.
Procedure, shortened: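 Male and female rats received a single bolus IV dose of 14C-labelled test compound (10 mg/kg). Blood and plasma radioactivity was followed from 15 min to 120 h in males and to 72 h in females. […] Whole-body autoradiograms were taken at 30 min and 4 h.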

opioid receptors [3] = details: cited from earlier work
>30,000 proteins = assay: Collective screening and target deconvolution; type: binding
[4] = target: delta-opioid receptor (DOR; OPRD1) (Homo sapiens, UniProt P41143); assay: cAMP BRET; type: cell-based; details: HEK-293 cells, up to a concentration of 1 mM
Procedure, shortened: as §1

mu-opioid receptors, MOR = mu-opioid receptors, MOR (Rattus norvegicus, UniProt P33535); assay: [^3H]DAMGO competition binding, rat brain membranes
[5] = target: kappa-opioid receptors, KOR (Rattus norvegicus, UniProt P34975); assay: [^3H]U69,593 competition binding, rat brain membranes
NK1R = NK1R (Rattus norvegicus, UniProt P14600); assay: [^3H]-Substance P binding, rat whole brain membrane homogenates
[6] = system: cDNA libraries derived from human adult brain, human lung cancer cells, and human placenta; assay: Yeast 3-hybrid screen, human cDNA libraries; details: lung cancer cell and placenta libraries
mice [7] = assay: Conditioned place preference; type: in vivo, mouse; details: male mice
Procedure, shortened: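 Male C57BL/6J mice (20–25 g, n = 8/group) received saline or test compound (10, 30 or 65 mg/kg IP) before 15-min confinement to one side of a two-sided chamber (clear/white vs checkered/black). Vehicle was given before the opposite side on alternate days, counterbalanced across 6 conditioning days. A 20-min free-exploration pre-test came first, within 8 daily sessions. Infrared beams tracked time per side and distance travelled.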

[8] = system: >80 receptor and enzymatic binding sites; assay: Receptor and enzyme competitive screen; details: 100 nM
Procedure, shortened: as §2

mGluR2 = mGluR2 (Homo sapiens, UniProt Q14416); assay: [^3H]LY341495 competition binding, recombinant receptor membranes; details: membranes expressing human recombinant mGluR2
[9] = target: tropomyosin receptor kinase B (TrkB) (Homo sapiens, UniProt Q16620); assay: Screening and target deconvolution experiments; type: binding
rats [10] = assay: [^18F]-FDG PET brain metabolic mapping; type: in vivo, rat; details: 10 mg/kg i.v. infusion in 40 min
Procedure, shortened: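 Rats were handling- and arena-habituated and fasted 16 h. Awake in an open field, they received a continuous IV infusion of buffered saline (n = 4) or test compound (10 mg/kg over 40 min, n = 5). Ten min after infusion start, [18F]-FDG (13 MBq) was given IP. Rats were anesthetized 30 min later and brains PET-scanned. SUVR images used whole brain as reference, analysed voxel-wise and by atlas-based ROIs.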

[11] = target: glucocorticoid receptor (GR) (Homo sapiens, UniProt P04150); assay: Screening and target deconvolution experiments; type: binding
sigma-1 receptors = sigma-1 receptors (Rattus norvegicus, UniProt Q9R0C9); assay: [^3H]-pentazocine competition binding, rat brain membranes
mGluR1 = mGluR1 (Homo sapiens, UniProt Q13255); assay: mGluR functional assay; type: biochemical
mice [12] = assay: Forced swimming test; type: in vivo, mouse; details: 24 hours after
Procedure, shortened: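 Male CD-1 mice (35–40 g, n = 8/condition) received a single IP dose of test compound (1, 3 or 10 mg/kg) or saline 24 h before a 6-min swim under 800 lux. Cylinders were 30 cm high × 20 cm diameter, holding 15 cm of water at 23 ± 1°C. A blinded observer scored immobility from video over the last 4 min.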

mGluR6 = mGluR6 (Homo sapiens, UniProt O15303); assay: mGluR functional assay; type: biochemical
NMDA receptors = assay: [^3H]MK-801 competition binding, rat brain membranes
KOR (OPRK1) = KOR (OPRK1) (Homo sapiens, UniProt P41145); assay: cAMP BRET; type: cell-based; details: HEK-293 cells, up to a concentration of 1 mM
Procedure, shortened: as §1

rats [13] = assay: Heroin self-administration and substitution; type: in vivo, rat; details: 0.5 mg/kg/inf IV
mGluR8 = mGluR8 (Homo sapiens, UniProt O00222); assay: mGluR functional assay; type: biochemical
opioid receptors [14] = details: not tested experimentally; cited from earlier work

N[C@@]1(c2ccccc2Cl)CCC[C@@H](O)C1=O [(2R,6R)-HNK, (2R,6R)-hydroxynorketamine]
cAMP response (inhibition of cAMP accumulation) (MOR (OPRM1)): did not induce any cAMP response | functional responses at mGluR2/3 (mGluR2/3): did not affect | NMDAR-associated neurotoxicity (rats [1]): does not produce NMDAR-associated neurotoxicity | binding of Substance P to NK1 in screen [2]: increases binding of Substance P | % of the total radioactivity exposure through 72 hours ([^14C]-; female rats): 26.7% | plasma exposure AUC 0–72h ([^14C]-; female rats): 7090 ng eq·h/g | % of the total radioactivity exposure through 72 hours ([^14C]-; male rats): 21.6% | plasma exposure AUC 0–72h ([^14C]-; male rats): 5330 ng eq·h/g | functional properties at opioid receptors (opioid receptors [3]): inverse agonist properties | direct protein interactions, all screens together (>30,000 proteins): failed to identify any (2R,6R)-HNK-protein interactions | cAMP response (inhibition of cAMP accumulation) [4]: did not induce any cAMP response | binding to opioid receptors (MOR) (mu-opioid receptors, MOR; concentrations up to 100 μM): does not bind | MOR binding, displacement of [^3H]DAMGO (mu-opioid receptors, MOR; rat brain membranes): failed to displace | binding to opioid receptors (KOR) ([5]; concentrations up to 100 μM): does not bind | KOR binding, displacement of [^3H]U69,593 ([5]; rat brain membranes): failed to displace | [^3H]-Substance P binding (NK1R): did not alter | high-confidence (2R,6R)-HNK-protein interactions [6]: did not identify any positive high-confidence (2R,6R)-HNK-protein interactions | locomotor activity, repeated administration (mice [7]; 10, 30, 65 mg/kg IP, CPP conditioning sessions): did not produce any changes in locomotor activity | conditioned place preference (mice [7]; repeated 10, 30, 65 mg/kg IP): did not induce CPP | locomotor sensitization (mice [7]; repeated administration): did not induce sensitization | hits in competitive screen [8]: No hits | displacement of [^3H]LY341475 (mGluR2): failed to displace | interaction with TrkB [9]: failed to interact | metabolic activity in the PFC (rats [10]): did not see any metabolic activity | regional metabolic connectivity profile (rats [10]): closely resembled the saline condition | brain metabolic activity ([^18F]-FDG uptake), voxel-wise analysis (rats [10]; insula, nucleus accumbens, globus pallidus, thalamus, cortices, cerebellum): mild but significant increase | FDG uptake in the nucleus accumbens, ROI-based (rats [10]; vs saline): ~ 10 % increase | interaction with GR [11]: failed to interact | binding to sigma receptors ([^3H]-pentazocine) (sigma-1 receptors): did not bind | effect in functional assay at mGluR1 (mGluR1): no effects | immobility time in forced swimming test, difference from vehicle (mice [12]; 1 mg/kg IP): but not 1 mg/kg | immobility time in forced swimming test (mice [12]; 3 or 10 mg/kg IP, single administration): reduced immobility time | effect in functional assay at mGluR6 (mGluR6): no effects | displacement of [^3H]MK-801 (NMDAR binding) (NMDA receptors; concentrations up to 100 μM): no displacement | displacement of [^3H]MK801 binding (NMDA receptors; rat brain membranes): failed to displace | cAMP response (inhibition of cAMP accumulation) (KOR (OPRK1)): did not induce any cAMP response | pressing on first session after heroin substitution (rats [13]): pressed significantly more | self-administration on successive sessions after heroin substitution (rats [13]): rapid extinction of self-administration | effect in functional assay at mGluR8 (mGluR8): no effects | affinity for opioid receptors by computational modeling (opioid receptors [14]): high (i.e. in the nanomolar range) affinity
